According to paper PMC2923871 (Journal of Medicinal Chemistry, 2010):
pEC50, pIC50: −log10 of the molar value. Where two headings read alike, the source gives them in different places. One block for each molecule: values may come before it.

Assays:
[1] = Pooled human liver microsomal assay; type: in vitro ADME; conditions: pooled human liver microsomes, 0.5 μM compound, NADPH
Procedure, shortened: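 Microsomes at 0.5 mg/mL in 50 mM potassium phosphate, pH 7.4, reaction started with excess NADPH. Aliquots at 0, 3, 6, 9, 15 and 30 min quenched in acetonitrile, internal standard added, protein spun down, UPLC-MS/MS. Rate constant from exponential decay of compound/internal standard peak-area ratio. CLi scaled by incubation volume/mg protein and 52.5 mg protein/g liver. Verapamil positive control.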

[2] = tested on: bloodstream form T. b. brucei BS427; experiment: Trypanocidal activity, Alamar Blue assay; type: cell-based
[3] = Chemical stability in phosphate buffer at pH 7.4; type: physicochemical; conditions: pH 7.4, t1/2 pH 7.4, phosphate buffer pH 7.4
T. brucei = conditions: cited from earlier work
[4] = phosphate buffer pH 7.4; previously reported compound; cited from earlier work

SMILES: Cc1cccc(OP(=O)(N[C@@H](C(=O)OC(C)(C)C)C(C)C)OC[C@H]2OC(C)(C)O[C@H]2C(=O)NO)c1C (stereo partly drawn) [15q]
increase in activity ([2]; 15q relative to 15a): more than 5000 times

SMILES: CCOC(=O)[C@H](NP(=O)(OC[C@H]1OC(C)(C)O[C@H]1C(=O)NO)Oc1cccc(C)c1C)C(C)C (stereo partly drawn) [15p]
PHLM Cli [1]: <0.5 mL/min/g

SMILES: CC1(C)O[C@H](COP(=O)(O)O)[C@H](C(=O)NO)O1 [compound 1, 2,3-O-Isopropylidene-4-erythrono hydroxamate]
pEC50 (T. brucei; T. brucei cell culture, previously reported compounds): < 3.48 | activity against the parasite (T. brucei; result in words): inactive

SMILES: COC(=O)[C@@H](C)NP(=O)(OC[C@H]1OC(C)(C)O[C@H]1C(=O)NO)Oc1ccc([N+](=O)[O-])cc1 (stereo partly drawn) [15a]
half-life [4]: about 50 min

Second part, led by results:

PHLM Cli [1]: <0.5 mL/min/g
SMILES: CCOC(=O)[C@H](NP(=O)(OC[C@H]1OC(C)(C)O[C@H]1C(=O)NO)Oc1ccc(C)cc1)C(C)C (stereo partly drawn) [15l]

PHLM Cli [1]: <0.5 mL/min/g
SMILES: CCOC(=O)[C@H](NP(=O)(OC[C@H]1OC(C)(C)O[C@H]1C(=O)NO)Oc1ccccc1)C(C)C (stereo partly drawn) [15f]

half-life [3]: 30 h
SMILES: COC(=O)[C@@H](C)NP(=O)(OC[C@H]1OC(C)(C)O[C@H]1C(=O)NO)Oc1cccc(C)c1C (stereo partly drawn) [15o]
pIC50 ([2]; Trypanosoma brucei): 6.57
